ChEMBL document CHEMBL2086252, “Syntheses and evaluation of anticonvulsant activity of novel branched alkyl carbamates” (J Med Chem, 2012)
Active and inactive are the calls of the source. No cut-off for these calls is given here.

Legend:
Rattus norvegicus [1] = experiment: Neurotoxicity in pilocarpine-induced status epilepticus Sprague-Dawley albino rat model assessed as minimal motor impairment at 300 mg/kg, ip after 0.25 hr by rotarod test; format: toxicity, organism-based; design: dose 300 mg/kg, route intraperitoneal; settings: in vivo
Summary of the method: (§1)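 Rat pilocarpine status epilepticus model: test carbamate given at 0 or 30 min after the first observed Racine stage 3 motor seizure, which marks SE onset. Neurotoxicity was scored within the same model.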

Rattus norvegicus [2] = experiment: Neurotoxicity in pilocarpine-induced status epilepticus Sprague-Dawley albino rat model assessed as minimal motor impairment at 100 mg/kg, ip after 0.5 hrs by rotarod test; format: toxicity, organism-based; design: dose 100 mg/kg, route intraperitoneal; settings: in vivo
Mus musculus [3] = experiment: Anticonvulsant activity in albino CF1 mouse assessed as protection against subcutaneous metrazol-induced seizures at 30 mg/kg, ip after 0.5 hrs; format: functional, organism-based; design: dose 30 mg/kg
Summary of the method: (§2)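 Mice dosed ip at 30, 100 or 300 mg/kg, then tested 0.5 h and 4 h after administration in the MES or scMet test. Protection was recorded as animals protected over animals tested. Neurotoxicity was recorded as motor impairment or sedation, as animals affected over animals tested.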

Rattus norvegicus [4] = experiment: Neurotoxicity in pilocarpine-induced status epilepticus Sprague-Dawley albino rat model assessed as minimal motor impairment at 100 mg/kg, ip after 0.25 hr by rotarod test; format: toxicity, organism-based; design: dose 100 mg/kg, route intraperitoneal; settings: in vivo
Rattus norvegicus [5] = experiment: Neurotoxicity in pilocarpine-induced status epilepticus Sprague-Dawley albino rat model assessed as minimal motor impairment at 300 mg/kg, ip after 2 hrs by rotarod test; format: toxicity, organism-based; design: dose 300 mg/kg, route intraperitoneal; settings: in vivo; summary of the method: as §1
Rattus norvegicus [6] = experiment: Anticonvulsant activity in Sprague-Dawley albino rat assessed as protection against maximal electroshock-induced seizures at 30 mg/kg, po after 4 hrs; format: functional, organism-based; design: dose 30 mg/kg
Summary of the method: (§3)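 Rats dosed orally. Anti-MES protection was scored as animals protected over animals tested at each time after dosing. Neurotoxicity was scored as motor impairment or sedation, as animals affected over animals tested.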

Rattus norvegicus [7] = experiment: Anticonvulsant activity in Sprague-Dawley albino rat assessed as protection against maximal electroshock-induced seizures at 30 mg/kg, po after 2 hrs; format: functional, organism-based; design: dose 30 mg/kg; summary of the method: as §3
Mus musculus [8] = experiment: Anticonvulsant activity in albino CF1 mouse assessed as protection against maximal electroshock-induced seizures at 100 mg/kg, ip after 4 hrs; format: functional, organism-based; design: dose 100 mg/kg; summary of the method: as §2
Rattus norvegicus [9] = experiment: Neurotoxicity in pilocarpine-induced status epilepticus Sprague-Dawley albino rat model assessed as minimal motor impairment at 100 mg/kg, ip after 4 hrs by rotarod test; format: toxicity, organism-based; design: dose 100 mg/kg, route intraperitoneal; settings: in vivo
Rattus norvegicus [10] = experiment: Neurotoxicity in pilocarpine-induced status epilepticus Sprague-Dawley albino rat model assessed as minimal motor impairment at 300 mg/kg, ip after 0.5 hrs by rotarod test; format: toxicity, organism-based; design: dose 300 mg/kg, route intraperitoneal; settings: in vivo; summary of the method: as §1
Mus musculus [11] = experiment: Anticonvulsant activity in albino CF1 mouse assessed as protection against maximal electroshock-induced seizures at 300 mg/kg, ip after 4 hrs; format: functional, organism-based; design: dose 300 mg/kg; summary of the method: as §2
Rattus norvegicus [12] = experiment: Anticonvulsant activity in Sprague-Dawley albino rat assessed as protection against maximal electroshock-induced seizures at 30 mg/kg, po after 1 hr; format: functional, organism-based; design: dose 30 mg/kg; summary of the method: as §3
Rattus norvegicus [13] = experiment: Neurotoxicity in pilocarpine-induced status epilepticus Sprague-Dawley albino rat model assessed as minimal motor impairment at 100 mg/kg, ip after 1 hr by rotarod test; format: toxicity, organism-based; design: dose 100 mg/kg, route intraperitoneal; settings: in vivo
Rattus norvegicus [14] = experiment: Neurotoxicity in Sprague-Dawley albino rat assessed as minimal motor impairment at 30 mg/kg, po by rotarod test; format: toxicity, organism-based; design: dose 30 mg/kg, route oral; settings: in vivo; summary of the method: as §3
Mus musculus [15] = experiment: Neurotoxicity in albino CF1 mouse assessed as minimal motor impairment at 30 mg/kg, ip after 4 hrs by rotarod test; format: toxicity, organism-based; design: dose 30 mg/kg, route intraperitoneal; settings: in vivo; summary of the method: as §2
Mus musculus [16] = experiment: Anticonvulsant activity in albino CF1 mouse assessed as protection against subcutaneous metrazol-induced seizures at 300 mg/kg, ip after 4 hrs; format: functional, organism-based; design: dose 300 mg/kg; summary of the method: as §2
Rattus norvegicus [17] = experiment: Anticonvulsant activity in Sprague-Dawley albino rat assessed as protection against maximal electroshock-induced seizures at 30 mg/kg, po after 30 mins; format: functional, organism-based; design: dose 30 mg/kg; summary of the method: as §3
Mus musculus [18] = experiment: Neurotoxicity in albino CF1 mouse assessed as minimal motor impairment at 300 mg/kg, ip after 4 hrs by rotarod test; format: toxicity, organism-based; design: dose 300 mg/kg, route intraperitoneal; settings: in vivo; summary of the method: as §2
Mus musculus [19] = experiment: Anticonvulsant activity in albino CF1 mouse assessed as protection against subcutaneous metrazol-induced seizures at 100 mg/kg, ip after 0.5 hrs; format: functional, organism-based; design: dose 100 mg/kg; summary of the method: as §2
Mus musculus [20] = experiment: Neurotoxicity in albino CF1 mouse assessed as minimal motor impairment at 100 mg/kg, ip after 0.5 hrs by rotarod test; format: toxicity, organism-based; design: dose 100 mg/kg, route intraperitoneal; settings: in vivo; summary of the method: as §2
Rattus norvegicus [21] = experiment: Neurotoxicity in pilocarpine-induced status epilepticus Sprague-Dawley albino rat model assessed as minimal motor impairment at 300 mg/kg, ip after 4 hrs by rotarod test; format: toxicity, organism-based; design: dose 300 mg/kg, route intraperitoneal; settings: in vivo; summary of the method: as §1
Mus musculus [22] = experiment: Anticonvulsant activity in albino CF1 mouse assessed as protection against maximal electroshock-induced seizures at 100 mg/kg, ip after 0.5 hrs; format: functional, organism-based; design: dose 100 mg/kg; summary of the method: as §2
Mus musculus [23] = experiment: Anticonvulsant activity in albino CF1 mouse assessed as protection against subcutaneous metrazol-induced seizures at 300 mg/kg, ip after 0.5 hrs; format: functional, organism-based; design: dose 300 mg/kg; summary of the method: as §2
Mus musculus [24] = experiment: Anticonvulsant activity in albino CF1 mouse assessed as protection against subcutaneous metrazol-induced seizures at 30 mg/kg, ip after 4 hrs; format: functional, organism-based; design: dose 30 mg/kg; summary of the method: as §2
Rattus norvegicus [25] = experiment: Neurotoxicity in pilocarpine-induced status epilepticus Sprague-Dawley albino rat model assessed as minimal motor impairment at 300 mg/kg, ip after 1 hr by rotarod test; format: toxicity, organism-based; design: dose 300 mg/kg, route intraperitoneal; settings: in vivo; summary of the method: as §1
Mus musculus [26] = experiment: Anticonvulsant activity in albino CF1 mouse assessed as protection against subcutaneous metrazol-induced seizures at 100 mg/kg, ip after 4 hrs; format: functional, organism-based; design: dose 100 mg/kg; summary of the method: as §2
Rattus norvegicus [27] = experiment: Neurotoxicity in pilocarpine-induced status epilepticus Sprague-Dawley albino rat model assessed as minimal motor impairment at 100 mg/kg, ip after 2 hrs by rotarod test; format: toxicity, organism-based; design: dose 100 mg/kg, route intraperitoneal; settings: in vivo
Mus musculus [28] = experiment: Neurotoxicity in albino CF1 mouse assessed as minimal motor impairment at 300 mg/kg, ip after 0.5 hrs by rotarod test; format: toxicity, organism-based; design: dose 300 mg/kg, route intraperitoneal; settings: in vivo; summary of the method: as §2
Mus musculus [29] = experiment: Anticonvulsant activity in albino CF1 mouse assessed as protection against maximal electroshock-induced seizures at 30 mg/kg, ip after 4 hrs; format: functional, organism-based; design: dose 30 mg/kg; summary of the method: as §2
Mus musculus [30] = experiment: Neurotoxicity in albino CF1 mouse assessed as minimal motor impairment at 100 mg/kg, ip after 4 hrs by rotarod test; format: toxicity, organism-based; design: dose 100 mg/kg, route intraperitoneal; settings: in vivo; summary of the method: as §2
Mus musculus [31] = experiment: Anticonvulsant activity in albino CF1 mouse assessed as protection against maximal electroshock-induced seizures at 300 mg/kg, ip after 0.5 hrs; format: functional, organism-based; design: dose 300 mg/kg; summary of the method: as §2
Mus musculus [32] = experiment: Neurotoxicity in albino CF1 mouse assessed as minimal motor impairment at 30 mg/kg, ip after 0.5 hrs by rotarod test; format: toxicity, organism-based; design: dose 30 mg/kg, route intraperitoneal; settings: in vivo; summary of the method: as §2
Mus musculus [33] = experiment: Anticonvulsant activity in albino CF1 mouse assessed as protection against maximal electroshock-induced seizures at 30 mg/kg, ip after 0.5 hrs; format: functional, organism-based; design: dose 30 mg/kg; summary of the method: as §2
Rattus norvegicus [34] = experiment: Anticonvulsant activity in ip dosed Sprague-Dawley albino rat assessed as protection against pilocarpine-induced status epilepticus after 0.5 hrs; format: functional
Summary of the method: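 Pilocarpine status epilepticus model in rats. Number and severity of convulsive seizures were observed behaviourally.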

Rattus norvegicus [35] = experiment: Anticonvulsant activity in Sprague-Dawley albino rat assessed as protection against maximal electroshock-induced seizures at 30 mg/kg, po after 15 mins; format: functional, organism-based; design: dose 30 mg/kg; summary of the method: as §3

Row | SMILES | Activity (Rattus norvegicus [1]) | Activity (Rattus norvegicus [2]) | Activity (Mus musculus [3]) | Activity (Rattus norvegicus [4]) | Activity (Rattus norvegicus [5]) | Activity (Rattus norvegicus [6]) | Activity (Rattus norvegicus [7]) | Activity (Mus musculus [8]) | Activity (Rattus norvegicus [9]) | Activity (Rattus norvegicus [10]) | Activity (Mus musculus [11]) | Activity (Rattus norvegicus [13]) | Activity (Mus musculus [20]) | Activity (Rattus norvegicus [21]) | Activity (Mus musculus [24]) | Activity (Rattus norvegicus [25]) | Activity (Rattus norvegicus [27]) | Activity (Mus musculus [28]) | Activity (Mus musculus [32]) | Activity (Mus musculus [33]) | other results
1 | CCCCC(CC)COC(N)=O (racemic) | Toxic | Non-toxic | inactive | Non-toxic | Toxic | inactive | inactive | inactive | Non-toxic | Toxic | Active | Non-toxic | Non-toxic | Toxic | inactive | Toxic | Non-toxic | Toxic | Non-toxic | inactive | Activity (Rattus norvegicus [12]): inactive; Activity (Rattus norvegicus [14]): Non-toxic; Activity (Mus musculus [15]): Non-toxic; Activity (Mus musculus [16]): inactive; Activity (Rattus norvegicus [17]): inactive; Activity (Mus musculus [18]): Non-toxic; Activity (Mus musculus [19]): inactive; Activity (Mus musculus [22]): Active; Activity (Mus musculus [23]): Active; Activity (Mus musculus [26]): inactive; Activity (Mus musculus [29]): inactive; Activity (Mus musculus [30]): Non-toxic; Activity (Mus musculus [31]): Active
2 | CCCC(C(N)=O)C(C)CC (configuration not stated) |  |  |  |  |  |  |  |  |  |  |  |  |  |  |  |  |  |  |  |  | ED50 (Rattus norvegicus [34]): 84 mg/kg
3 | CC(C)(C)CCOC(N)=O | Toxic | Non-toxic | inactive | Non-toxic | Non-toxic |  |  |  | Non-toxic | Toxic |  | Non-toxic | Toxic | Non-toxic | inactive | Non-toxic | Non-toxic | Toxic | Toxic | Active | Activity (Mus musculus [22]): Active
4 | CCC(CC)COC(N)=O | Toxic |  | inactive |  | Non-toxic | inactive | inactive | inactive | Non-toxic | Toxic | inactive | Non-toxic | Non-toxic | Non-toxic | inactive | Non-toxic | Non-toxic | Toxic | Non-toxic | inactive | Activity (Rattus norvegicus [35]): inactive; Activity (Rattus norvegicus [12]): inactive; Activity (Rattus norvegicus [14]): Non-toxic; Activity (Mus musculus [15]): Non-toxic; Activity (Mus musculus [16]): inactive; Activity (Rattus norvegicus [17]): inactive; Activity (Mus musculus [18]): Non-toxic; Activity (Mus musculus [19]): inactive; Activity (Mus musculus [23]): Active; Activity (Mus musculus [26]): inactive; Activity (Mus musculus [29]): inactive; Activity (Mus musculus [30]): Non-toxic; Activity (Mus musculus [31]): Active
